Measurements reported in publication PMC10262665 (Science (New York, N.Y.), 2023).
Read-outs that look alike come from different tables or passages of the source.

Columns and labels:
fumarase [1] = molecular target: T1, fumarase (Homo sapiens, UniProt P07954); test: Differential scanning fluorimetry; format: binding
T1 sequence (P07954 45-510): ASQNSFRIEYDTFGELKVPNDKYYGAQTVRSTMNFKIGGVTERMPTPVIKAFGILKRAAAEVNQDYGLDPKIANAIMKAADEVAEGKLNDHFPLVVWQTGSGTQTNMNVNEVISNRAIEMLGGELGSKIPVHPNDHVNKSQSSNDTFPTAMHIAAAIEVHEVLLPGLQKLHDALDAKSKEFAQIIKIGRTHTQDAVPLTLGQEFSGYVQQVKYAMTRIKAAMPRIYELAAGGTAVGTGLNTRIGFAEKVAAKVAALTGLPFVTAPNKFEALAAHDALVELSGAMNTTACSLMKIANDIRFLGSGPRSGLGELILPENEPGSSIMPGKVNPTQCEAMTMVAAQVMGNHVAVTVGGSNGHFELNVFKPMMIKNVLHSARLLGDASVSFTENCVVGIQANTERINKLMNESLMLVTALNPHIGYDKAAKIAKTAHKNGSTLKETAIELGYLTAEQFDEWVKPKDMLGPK

PKM2 = PKM2 (Homo sapiens, UniProt P14618); test: MIDAS protein-metabolite interaction screen; format: binding; details: significant PMI Q < 0.01
PKM2, sequence (P14618 whole entry): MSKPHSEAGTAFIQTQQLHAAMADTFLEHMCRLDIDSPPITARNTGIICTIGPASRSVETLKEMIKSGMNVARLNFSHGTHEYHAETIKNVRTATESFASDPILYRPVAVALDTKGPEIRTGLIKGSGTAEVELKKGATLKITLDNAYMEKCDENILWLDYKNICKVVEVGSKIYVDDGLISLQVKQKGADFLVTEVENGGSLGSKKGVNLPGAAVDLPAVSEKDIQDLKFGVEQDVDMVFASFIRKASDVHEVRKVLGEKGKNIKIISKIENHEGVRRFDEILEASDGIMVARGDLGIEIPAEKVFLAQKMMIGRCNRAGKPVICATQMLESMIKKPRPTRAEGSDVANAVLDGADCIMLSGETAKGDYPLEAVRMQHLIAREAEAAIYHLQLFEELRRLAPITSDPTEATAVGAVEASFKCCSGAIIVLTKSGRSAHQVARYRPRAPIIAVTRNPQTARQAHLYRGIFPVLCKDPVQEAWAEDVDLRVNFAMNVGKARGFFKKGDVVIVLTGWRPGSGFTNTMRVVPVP
Outline: (§1)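 Purified protein is separated from a defined metabolite library by a semipermeable dialysis membrane that passes metabolites but not protein, then incubated to relative equilibrium. Protein is denatured and removed. Metabolites in both chambers are quantified by flow injection analysis–MS, with methods optimized for each pool. The between-chamber fold change is normalized and corrected for nonspecific interactions.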

[2] = molecular target: glucose-6-phosphate isomerase (GPI) (Homo sapiens, UniProt P06744); test: MIDAS protein-metabolite interaction screen; format: binding; details: significant PMI Q < 0.01
Outline: as §1

enolase = test: In vitro enolase activity; format: biochemical, human
ENO1 [3] = molecular target: T2, ENO1 (Homo sapiens, UniProt P06733); test: Differential scanning fluorimetry; format: binding
T2 sequence (P06733 whole entry): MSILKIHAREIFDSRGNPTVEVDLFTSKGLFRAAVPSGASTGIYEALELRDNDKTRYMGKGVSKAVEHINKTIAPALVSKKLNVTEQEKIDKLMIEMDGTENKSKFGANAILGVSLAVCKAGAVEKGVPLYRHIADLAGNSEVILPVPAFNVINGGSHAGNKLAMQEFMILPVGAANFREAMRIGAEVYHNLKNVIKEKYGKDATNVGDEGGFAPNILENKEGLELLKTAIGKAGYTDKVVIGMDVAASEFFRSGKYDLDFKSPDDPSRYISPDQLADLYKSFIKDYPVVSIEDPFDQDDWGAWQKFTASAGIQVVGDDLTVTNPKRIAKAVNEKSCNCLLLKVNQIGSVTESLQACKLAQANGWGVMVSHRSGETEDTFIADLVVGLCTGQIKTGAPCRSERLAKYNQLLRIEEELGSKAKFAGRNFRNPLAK

ENO2 [4] = molecular target: T3, ENO2 (Homo sapiens, UniProt P09104); test: Differential scanning fluorimetry; format: binding
T3 sequence (P09104 whole entry): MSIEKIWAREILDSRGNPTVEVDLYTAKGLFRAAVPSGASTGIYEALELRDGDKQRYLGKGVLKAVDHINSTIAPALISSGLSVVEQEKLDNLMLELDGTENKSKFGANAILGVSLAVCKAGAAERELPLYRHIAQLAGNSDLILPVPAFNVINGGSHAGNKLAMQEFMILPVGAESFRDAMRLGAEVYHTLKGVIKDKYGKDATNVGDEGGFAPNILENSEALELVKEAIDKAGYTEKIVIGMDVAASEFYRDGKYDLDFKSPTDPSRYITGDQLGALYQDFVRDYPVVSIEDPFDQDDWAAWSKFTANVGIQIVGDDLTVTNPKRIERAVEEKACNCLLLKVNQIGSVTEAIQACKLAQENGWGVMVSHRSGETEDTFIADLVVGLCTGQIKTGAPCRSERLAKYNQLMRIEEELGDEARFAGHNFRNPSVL

ENO1 [5] = molecular target: T2, ENO1; test: MIDAS protein-metabolite interaction screen; format: binding; details: significant PMI Q < 0.01
Outline: as §1

ENO2 [6] = molecular target: T3, ENO2; test: MIDAS protein-metabolite interaction screen; format: binding; details: significant PMI Q < 0.01
Outline: as §1

LDHA [7] = molecular target: T4, LDHA (Homo sapiens, UniProt P00338); test: Binding to palmitoyl-CoA immobilized on agarose beads
Outline: (§2)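 Pull-down of LDH protein on palmitoyl-CoA immobilized on agarose beads. Competition with free palmitoyl-CoA, with buffer alone or acetyl-CoA as comparators.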

LDHB [8] = molecular target: T5, LDHB (Homo sapiens, UniProt P07195); test: as above
T5 sequence (P07195 whole entry): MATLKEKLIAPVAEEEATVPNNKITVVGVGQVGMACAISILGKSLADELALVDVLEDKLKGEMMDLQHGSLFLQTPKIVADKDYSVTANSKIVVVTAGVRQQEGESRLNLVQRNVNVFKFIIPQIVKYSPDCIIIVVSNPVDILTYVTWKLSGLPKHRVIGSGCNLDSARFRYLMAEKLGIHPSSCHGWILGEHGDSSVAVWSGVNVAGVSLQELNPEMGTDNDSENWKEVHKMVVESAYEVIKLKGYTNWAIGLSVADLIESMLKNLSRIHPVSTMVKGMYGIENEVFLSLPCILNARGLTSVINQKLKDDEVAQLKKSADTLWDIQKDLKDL
Outline: as §2

LDHB [9] = molecular target: T5, LDHB; test: Differential scanning fluorimetry; format: binding
LDHA [10] = molecular target: T4, LDHA; test: LDH enzyme activity assay; format: biochemical; details: for mode of LDHA inhibition: with respect to NAD and lactate; for inhibition of LDHA enzyme activity: in vitro
Outline: (§3)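 LDH isoform activity measured in vitro with test metabolites (adenosine nucleotides, CoA and acyl-CoAs) over a concentration range. IC50 is derived from the inhibition curves. Mode of inhibition is assessed against NAD and lactate.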

LDHA [11] = molecular target: T4, LDHA; test: Differential scanning fluorimetry; format: binding
LDHB [12] = molecular target: T5, LDHB; test: LDH enzyme activity assay; format: biochemical; details: in vitro
Outline: as §3

FBP2 = molecular target: T6, FBP2 (Homo sapiens, UniProt O00757); test: MIDAS protein-metabolite interaction screen; format: binding; details: significant PMI Q < 0.01
T6 sequence (O00757 1-339): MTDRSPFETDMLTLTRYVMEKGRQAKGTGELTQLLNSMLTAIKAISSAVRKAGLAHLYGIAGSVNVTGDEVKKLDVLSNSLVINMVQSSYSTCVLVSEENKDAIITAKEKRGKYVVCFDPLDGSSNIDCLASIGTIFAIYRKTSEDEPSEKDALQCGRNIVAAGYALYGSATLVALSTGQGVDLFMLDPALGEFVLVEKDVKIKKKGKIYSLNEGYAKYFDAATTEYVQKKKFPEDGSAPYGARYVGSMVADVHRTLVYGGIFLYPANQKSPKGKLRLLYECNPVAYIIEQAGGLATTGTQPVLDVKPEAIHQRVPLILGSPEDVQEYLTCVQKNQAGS
Outline: as §1

FBP1 = molecular target: T7, FBP1 (Homo sapiens, UniProt P09467); test: MIDAS protein-metabolite interaction screen; format: binding; details: significant PMI Q < 0.01
T7 sequence (P09467 1-338): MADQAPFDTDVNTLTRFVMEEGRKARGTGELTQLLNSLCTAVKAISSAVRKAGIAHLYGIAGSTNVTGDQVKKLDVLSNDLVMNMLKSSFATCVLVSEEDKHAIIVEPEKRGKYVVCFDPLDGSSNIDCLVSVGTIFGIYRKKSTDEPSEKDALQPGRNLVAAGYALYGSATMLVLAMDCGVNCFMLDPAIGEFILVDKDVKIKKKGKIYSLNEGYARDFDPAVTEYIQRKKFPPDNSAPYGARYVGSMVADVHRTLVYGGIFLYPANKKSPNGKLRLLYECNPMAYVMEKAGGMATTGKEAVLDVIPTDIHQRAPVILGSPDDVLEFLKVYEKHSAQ
Outline: as §1

fumarase [13] = molecular target: T1, fumarase; test: Fumarase kinetic assays; format: biochemical
fumarase (FH) = molecular target: T8, fumarase (FH) (Homo sapiens, UniProt P07954); test: MIDAS protein-metabolite interaction screen; format: binding; details: significant PMI Q < 0.01
T8 sequence (P07954 45-510): T1 sequence (P07954 45-510)
Outline: as §1

[14] = molecular target: T9, phosphofructokinase (PFKP) (Homo sapiens, UniProt Q01813); test: MIDAS protein-metabolite interaction screen; format: binding; details: significant PMI Q < 0.01
T9 sequence (Q01813 1-784): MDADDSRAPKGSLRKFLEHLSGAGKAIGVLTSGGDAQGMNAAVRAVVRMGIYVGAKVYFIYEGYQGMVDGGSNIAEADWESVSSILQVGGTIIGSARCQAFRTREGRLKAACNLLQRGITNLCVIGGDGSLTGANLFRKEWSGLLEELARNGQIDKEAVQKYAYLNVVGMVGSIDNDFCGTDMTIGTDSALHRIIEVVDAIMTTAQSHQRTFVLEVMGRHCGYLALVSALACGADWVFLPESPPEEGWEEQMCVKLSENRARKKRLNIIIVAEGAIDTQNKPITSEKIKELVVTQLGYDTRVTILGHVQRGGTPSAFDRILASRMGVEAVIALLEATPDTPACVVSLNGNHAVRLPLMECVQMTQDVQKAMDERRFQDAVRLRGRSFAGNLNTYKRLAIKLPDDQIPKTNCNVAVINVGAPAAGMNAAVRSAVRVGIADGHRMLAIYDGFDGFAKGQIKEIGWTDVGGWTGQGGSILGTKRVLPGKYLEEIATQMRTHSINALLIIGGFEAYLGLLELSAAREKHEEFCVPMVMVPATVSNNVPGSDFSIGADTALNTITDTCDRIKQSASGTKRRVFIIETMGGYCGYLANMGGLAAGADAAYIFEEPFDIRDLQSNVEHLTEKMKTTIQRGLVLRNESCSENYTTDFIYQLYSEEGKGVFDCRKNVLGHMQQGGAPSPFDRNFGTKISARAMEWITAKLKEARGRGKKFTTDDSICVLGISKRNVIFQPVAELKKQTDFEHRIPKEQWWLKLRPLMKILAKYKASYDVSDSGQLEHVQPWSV
Outline: as §1

Structure (SMILES): O=C(O)/C=C/C(=O)O [fumarate]
- Kd (fumarase [1]; read-out: apparent dissociation constant (Kd app), DSF, fumarase): 3870 µM

Structure (SMILES): N[C@@H](Cc1cc(I)c(O)c(I)c1)C(=O)O [3,5-diiodo-L-tyrosine]
- MIDAS protein-metabolite interaction (PKM2): interacted

Structure (SMILES): Nc1nc2c(ncn2[C@@H]2O[C@H](COP(=O)(O)OP(=O)(O)O)[C@@H](O)[C@H]2O)c(=O)[nH]1 [GDP, guanosine diphosphate]
- MIDAS protein-metabolite interaction (PKM2): interacted

Structure (SMILES): O=C[C@H](O)[C@@H](O)[C@H](O)[C@H](O)COP(=O)(O)O [glucose-6-phosphate]
- MIDAS protein-metabolite interaction [2]: interacted

Structure (SMILES): N[C@@H](COP(=O)(O)O)C(=O)O [pSer, phosphoserine]
- inhibition of in vitro enolase activity (enolase): only weakly inhibited
- Kd (ENO1 [3]): 1380 µM
- Kd (ENO2 [4]): 1150 µM
- MIDAS protein-metabolite interaction (ENO1 [5]): most enriched metabolite
- MIDAS protein-metabolite interaction (ENO2 [6]): most enriched metabolite

Structure (SMILES): CCCCCCCCCCCCCCCC(=O)SCCNC(=O)CCNC(=O)[C@H](O)C(C)(C)COP(=O)(O)OP(=O)(O)OC[C@H]1O[C@@H](n2cnc3c(N)ncnc32)[C@H](O)[C@@H]1OP(=O)(O)O [C16:0-CoA, palmitoyl-CoA]
- disruption of protein binding to immobilized palmitoyl-CoA by free competitor (LDHA [7]; agarose beads): disrupted
- affinity of direct interaction (LDHA [7]; from DSF and bead binding): low-micromolar affinity
- disruption of protein binding to immobilized palmitoyl-CoA by free competitor (LDHB [8]; agarose beads): disrupted
- affinity of direct interaction (LDHB [8]; from DSF and bead binding): low-micromolar affinity
- protein species induced in DSF assay (LDHB [9]; LDHB, low-micromolar concentrations of ligand): thermostable species
- IC50 (LDHA [10]; LDHA enzyme activity, acyl-CoAs): ~1 µM
- mode of LDHA inhibition (LDHA [10]): noncompetitive
- protein species induced in DSF assay (LDHA [11]; LDHA, low-micromolar concentrations of ligand): thermolabile species

Structure (SMILES): Nc1ncnc2c1ncn2[C@@H]1O[C@H](COP(=O)(O)OP(=O)(O)OP(=O)(O)O)[C@@H](O)[C@H]1O [ATP, adenosine triphosphate]
- inhibition of LDHB enzyme activity (LDHB [12]): inhibited only the LDHA isoform
- Kd (LDHB [9]): 697 µM
- mode of LDHA inhibition (LDHA [10]): competitive
- Kd (LDHA [11]): 636 µM

Structure (SMILES): O=C(CO)[C@@H](O)[C@H](O)[C@H](O)COP(=O)(O)O [fructose-6-phosphate]
- MIDAS protein-metabolite interaction [2]: interacted

Structure (SMILES): O=P(O)(O)OC[C@H]1O[C@H](OP(=O)(O)OP(=O)(O)O)[C@H](O)[C@@H]1O [PRPP, 5-phospho-D-ribose 1-diphosphate]
- MIDAS protein-metabolite interaction (FBP2): interacted
- MIDAS protein-metabolite interaction (FBP1): interacted

Structure (SMILES): CN1c2c(nc(N)[nH]c2=O)NCC1CNc1ccc(C(=O)N[C@@H](CCC(=O)O)C(=O)O)cc1 (stereo partly drawn) [5-MTHF, 5-methyltetrahydrofolate]
- MIDAS protein-metabolite interaction (PKM2): interacted

Structure (SMILES): Nc1ncnc2c1ncn2[C@@H]1O[C@H](COP(=O)(O)OP(=O)(O)O)[C@@H](O)[C@H]1O [ADP, adenosine diphosphate]
- inhibition of LDHB enzyme activity (LDHB [12]): only at supraphysiological concentrations
- inhibition of LDHA enzyme activity (LDHA [10]): only at supraphysiological concentrations

Structure (SMILES): NC(CP(=O)(O)O)C(=O)O (stereo not drawn) [AP-3, 2-amino-3-phosphonopropionic acid]
- Kd (fumarase [1]): 980 µM
- inhibition of fumarase, mode (fumarase [13]): competitively inhibited
- MIDAS protein-metabolite interaction (fumarase (FH)): putative interactor

Structure (SMILES): N[C@H]1C(O)O[C@H](COP(=O)(O)O)[C@@H](O)[C@@H]1O (stereo partly drawn) [glucosamine-6-phosphate]
- MIDAS protein-metabolite interaction (FBP2): only FBP1 showed an interaction
- MIDAS protein-metabolite interaction (FBP1): showed an interaction

Structure (SMILES): O=C(CO)[C@@H](O)[C@H](O)[C@H](O)[C@H](O)COP(=O)(O)O [sedoheptulose-7-phosphate]
- MIDAS protein-metabolite interaction [14]: interacted

Structure (SMILES): Nc1ncnc2c1ncn2[C@@H]1O[C@H](COP(=O)(O)O)[C@@H](O)[C@H]1O [AMP, adenosine monophosphate]
- inhibition of LDHB enzyme activity (LDHB [12]): only at supraphysiological concentrations
- inhibition of LDHA enzyme activity (LDHA [10]): only at supraphysiological concentrations

Structure (SMILES): O=C(COP(=O)(O)O)[C@@H](O)[C@H](O)[C@H](O)COP(=O)(O)O [fructose 1,6-bisphosphate]
- MIDAS protein-metabolite interaction [14]: interacted
